Experimental data taken from ChEMBL document CHEMBL3785019, “Dihydropyrazole derivatives as telomerase inhibitors: Structure-based design, synthesis, SAR and anticancer evaluation in vitro and in vivo” (Eur J Med Chem, 2016).

What was measured:
[1] = Cytotoxicity against human PC3 cells after 48 hrs by MTT assay; assay type: functional, cell-based, PC-3
Summary of the method: (§1)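 Tumor cells in log phase in RPMI 1640 + 10% FBS, seeded at 3×10^4 cells mL-1 and incubated 24 h (37 °C, 5% CO2). Test samples added at pre-set concentrations (6 wells each), doxorubicin as reference; 48 h exposure. MTT (2.5 mg·mL-1 in PBS) added for 4 h, formazan dissolved in DMSO, A570 read.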

Bcap37 = experiment: Cytotoxicity against human Bcap37 cells after 48 hrs by MTT assay; assay type: functional, cell-based; summary of the method: as §1
[2] = Cytotoxicity against human MGC803 cells after 48 hrs by MTT assay; assay type: functional, cell-based, MGC-803; summary of the method: as §1
HepG2 = experiment: Cytotoxicity against human HepG2 cells after 48 hrs by MTT assay; assay type: functional, cell-based; summary of the method: as §1
[3] = target: Telomerase reverse transcriptase (Homo sapiens, UniProt O14746); experiment: Inhibition of telomerase in human MGC-803 cells after 24 hrs by TRAP-PCR-ELISA assay; assay type: cell-based
Chain of Telomerase reverse transcriptase (O14746 whole entry): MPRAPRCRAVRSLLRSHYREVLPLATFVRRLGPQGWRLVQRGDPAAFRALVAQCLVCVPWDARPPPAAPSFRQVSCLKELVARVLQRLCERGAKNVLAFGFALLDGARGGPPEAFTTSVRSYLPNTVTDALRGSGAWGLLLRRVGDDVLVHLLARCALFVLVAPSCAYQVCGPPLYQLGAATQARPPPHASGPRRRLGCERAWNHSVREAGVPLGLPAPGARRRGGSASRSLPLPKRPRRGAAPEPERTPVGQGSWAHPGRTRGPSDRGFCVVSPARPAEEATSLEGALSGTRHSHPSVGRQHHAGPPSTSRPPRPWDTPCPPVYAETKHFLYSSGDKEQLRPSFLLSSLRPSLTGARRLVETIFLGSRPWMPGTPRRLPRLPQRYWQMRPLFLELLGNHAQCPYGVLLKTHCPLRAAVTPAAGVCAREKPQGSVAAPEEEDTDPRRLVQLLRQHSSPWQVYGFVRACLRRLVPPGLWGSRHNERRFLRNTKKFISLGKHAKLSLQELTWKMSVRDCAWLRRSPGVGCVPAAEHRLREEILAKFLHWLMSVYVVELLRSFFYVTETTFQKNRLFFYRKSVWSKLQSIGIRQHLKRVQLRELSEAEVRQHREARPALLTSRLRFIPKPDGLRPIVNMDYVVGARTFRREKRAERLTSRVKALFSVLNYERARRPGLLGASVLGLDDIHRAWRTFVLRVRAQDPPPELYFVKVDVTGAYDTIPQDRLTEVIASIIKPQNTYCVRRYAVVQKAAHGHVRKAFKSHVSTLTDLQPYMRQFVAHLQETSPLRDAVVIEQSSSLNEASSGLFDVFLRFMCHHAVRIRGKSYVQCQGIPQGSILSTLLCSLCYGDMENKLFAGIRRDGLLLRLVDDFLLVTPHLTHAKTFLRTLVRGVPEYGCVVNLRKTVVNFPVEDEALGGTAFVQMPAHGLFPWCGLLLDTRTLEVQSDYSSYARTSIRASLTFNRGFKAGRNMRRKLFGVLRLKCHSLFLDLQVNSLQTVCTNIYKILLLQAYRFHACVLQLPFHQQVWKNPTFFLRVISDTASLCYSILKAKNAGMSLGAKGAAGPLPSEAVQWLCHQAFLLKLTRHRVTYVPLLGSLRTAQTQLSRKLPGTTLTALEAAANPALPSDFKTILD
Summary of the method: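 Cells lysed in RIPA on ice for 30 min; extract incubated with TRAP mix at 25 °C for 30 min, then 35 PCR cycles. Products hybridized to DIG probe, captured on streptavidin, detected with peroxidase anti-DIG at 490 nm; mean±SD.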

[4] = Homo sapiens, PC-3, 48 h, read-out: IC50
[5] = Homo sapiens, Bcap37, 48 h, read-out: IC50
[6] = Homo sapiens, MGC-803, 48 h, read-out: IC50
[7] = Homo sapiens, HepG2, 48 h, read-out: IC50

IC50 [3] [µM]	Structure (SMILES)	IC50 [1, 4] [µM]	IC50 (Bcap37; [5]) [µM]	IC50 [2, 6] [µM]	IC50 (HepG2; [7]) [µM]	IC50 (Bcap37; bcap37)	IC50 ([2]; mgc-803)	IC50 (HepG2; hepg2)	IC50 ([1]; pc-3)
	CC1=NN(C(=O)CCc2ccccc2)C(c2cc(Br)cc(Br)c2O)C1 (centres undefined)	11.3	27.2	17.1	9.17				
22.3	COc1ccc(NCC(=O)N2N=C(C)CC2c2ccccc2O)cc1 (centres undefined)	51.6	45.5	9.87	39.1				
	CC1=NN(C(=O)c2ccc(C)cc2)C(c2cc(Br)ccc2O)C1 (centres undefined)	41.2	32.6	21	23.2				
	CC1CCCN(CC(=O)N2N=C(c3cc4ccccc4oc3=O)CC2c2ccccc2)C1 (centres undefined)	28.3				Not Active	Not Active	Not Active	
	Cc1ccc(C(=O)N2N=C(c3cc4ccccc4oc3=O)CC2c2ccccc2)cc1 (centres undefined)	13.2	26.1	31.3	52.3				
	CC1=NN(C(=O)CN2CC(C)CC(C)C2)C(c2ccccc2O)C1 (centres undefined)	36.4	20.9	30.7	51.9				
3.03	O=C(CN1CCOCC1)N1N=C(c2cc3ccccc3oc2=O)CC1c1ccccc1C(F)(F)F (centres undefined)	12.1	14.2	10	21				
3.54	CC(=O)Oc1ccccc1C1CC(C)=NN1C(=O)CN1CCC(C(C)=O)CC1 (centres undefined)	6.8	20.1	4.12	7.8				
3.15	CNCC(=O)N1N=C(c2cc3ccccc3oc2=O)CC1c1ccccc1 (centres undefined)	2.3	4.22	12.8	24				
8.74	O=C(c1ccccc1)N1N=C(c2cc3ccccc3oc2=O)CC1c1ccccc1 (centres undefined)	5.87	32.2	12.7	36.6				
3.17	CC1=NN(C(=O)CCl)C(c2cc(Br)ccc2O)C1 (centres undefined)	8.89	32.3	13.5	16.3				
3.68	CC1=NN(C(=O)CCl)C(c2cc(Br)cc(Br)c2O)C1 (centres undefined)	5.82	51.1	4.91	3.35				
	CN1CCN(CC(=O)N2N=C(c3cc4ccccc4oc3=O)CC2c2ccccc2)CC1 (centres undefined)	25.8	16.9	46.1	33.1				
6.68	CCNCC(=O)N1N=C(c2cc3ccccc3oc2=O)CC1c1ccccc1 (centres undefined)	5.58	6.49	26.6	30.6				
	CC(=O)Oc1ccccc1C1CC(C)=NN1C(=O)CN(C(C)C)C(C)C (centres undefined)	24.5	19.4	20.1	34.1				
	O=C(CNC1CC1)N1N=C(c2cc3ccccc3oc2=O)CC1c1ccccc1 (centres undefined)	28.5				Not Active	Not Active	Not Active	
41.2	CC1=NN(S(=O)(=O)c2ccc([N+](=O)[O-])cc2)C(c2cc(Cl)ccc2O)C1 (centres undefined)	44.2	52.3				Not Active	Not Active	
	CC1=NN(C(=O)CN(CC(C)C)CC(C)C)C(c2ccccc2O)C1 (centres undefined)	32.2	40.5	30	49.2				
54.4	CC1=NN(C(=O)COc2ccc(Cl)cc2)C(c2ccccc2O)C1 (centres undefined)	38.8				Not Active	Not Active	Not Active	
	CC1=NN(C(=O)CN2CCC(Cl)CC2)C(c2ccccc2O)C1 (centres undefined)	34.8	28.6	30.3	42.1				
	CC1=NN(S(=O)(=O)c2ccc([N+](=O)[O-])cc2)C(c2cc(Br)cc(Br)c2O)C1 (centres undefined)	50		40.1		Not Active		Not Active	
3.17	CC(C)CNCC(=O)N1N=C(c2cc3ccccc3oc2=O)CC1c1ccccc1 (centres undefined)	1.92	6.3	29.7	9.97				
	COc1cccc2c1C(=O)c1c(O)c3c(c(O)c1C2=O)C[C@@](O)(C(=O)CO)C[C@@H]3O[C@H]1C[C@H](N)[C@H](O)[C@H](C)O1 [DOXORUBICIN]	0.87	1.12		1.34				
35.7	O=C(CN1CCC(c2ccccc2)CC1)N1N=C(c2cc3ccccc3oc2=O)CC1c1ccccc1 (centres undefined)					Not Active	Not Active	Not Active	Not Active
11.8	C=CCN(CC=C)CC(=O)N1N=C(C)CC1c1cc(Br)ccc1O (centres undefined)	3.09	4.95	10.2	7.87				
3.44	CC[N+](C)(CC)CC(=O)N1N=C(C)CC1c1ccccc1OC (centres undefined)	4.17	5.15	3.32	3.67				

IC50 [3] [µM]	Structure (SMILES)	IC50 [1, 4] [µM]	IC50 (Bcap37; [5]) [µM]	IC50 [2, 6] [µM]	IC50 (HepG2; [7]) [µM]	IC50 (Bcap37; bcap37)	IC50 ([2]; mgc-803)	IC50 (HepG2; hepg2)	IC50 ([1]; pc-3)
	CC1=NN(C(=O)CN2CCC(c3ccccc3)CC2)C(c2ccccc2O)C1 (centres undefined)	20.4	33.7	12.3	23.3				
	CC1=NN(C(=O)COc2ccc(Cl)cc2)C(c2cc(Br)ccc2O)C1 (centres undefined)	49	36.8	23.6				Not Active	
	CCC(=O)N1N=C(C)CC1c1cc(Br)ccc1O (centres undefined)	37.8	20.8	50.3				Not Active	
9.94	CCCN(CCC)CC(=O)N1N=C(C)CC1c1cc(Br)ccc1O (centres undefined)	19	15.3	20.2	9.81				
11	CC1=NN(C(=O)CCc2ccccc2)C(c2ccccc2O)C1 (centres undefined)	9.38	25.7	24.1	20.6				
	CC1=NN(C(=O)c2ccccc2Cl)C(c2ccccc2O)C1 (centres undefined)	42.5	30.2	18.3	25.2				
	CC1=NN(S(=O)(=O)c2ccc(C)cc2)C(c2cc(Br)ccc2O)C1 (centres undefined)	33.2	36.8	30.7	20.8				
2.12	CC(=O)Oc1ccccc1C1CC(C)=NN1C(=O)CN1CCCCC1 (centres undefined)	4.07	12.8	4.89	19				
	CC1=NN(C(=O)c2ccc([N+](=O)[O-])cc2)C(c2ccccc2O)C1 (centres undefined)	36.6	45.2	50	30.1				
	CC1=NN(C(=O)/C=C/c2ccccc2)C(c2ccccc2O)C1 (centres undefined)	42		39.6	29	Not Active			
	CC1=NN(C(=O)CN2CCCC(C)C2)C(c2ccccc2O)C1 (centres undefined)	35.5	35.6	42.9	17.9				
	CC1=NN(C(=O)CN2CCSCC2)C(c2ccccc2O)C1 (centres undefined)	29.2	20.6	31.5	45.3				
	CCN(CC)CC(=O)N1N=C(C)CC1c1ccccc1O (centres undefined)	25.9	45.7	39.8	51.6				
	Cc1ccc(S(=O)(=O)N2N=C(c3cc4ccccc4oc3=O)CC2c2ccccc2)cc1 (centres undefined)	48.6	30.3	50.2				Not Active	
	O=C(CNC1CCCCC1)N1N=C(c2cc3ccccc3oc2=O)CC1c1ccccc1 (centres undefined)	48.5	38.3	26.4	34.4				
	CC1=NN(C(=O)CN(C(C)C)C(C)C)C(c2ccccc2O)C1 (centres undefined)	32.3	4.96	31.2	15.1				
	CC1=NN(C(=O)CCc2ccccc2)C(c2cc(Br)ccc2O)C1 (centres undefined)	16.2	41.3	21.2	17.9				
	CC1=NN(C(=O)COc2ccc(Cl)cc2)C(c2cc(Br)cc(Br)c2O)C1 (centres undefined)	40.2	46.3	50				Not Active	
	CC1=NN(C(=O)c2ccc(C)cc2)C(c2cc(Br)cc(Br)c2O)C1 (centres undefined)	41.2		56.5		Not Active		Not Active	
	CC(C)(C)NCC(=O)N1N=C(c2cc3ccccc3oc2=O)CC1c1ccccc1 (centres undefined)	16.4	36.2	15.4	31.4				
	CC1CC(C)CN(CC(=O)N2N=C(c3cc4ccccc4oc3=O)CC2c2ccccc2)C1 (centres undefined)					Not Active	Not Active	Not Active	Not Active
	CC1CCCCN1CC(=O)N1N=C(c2cc3ccccc3oc2=O)CC1c1ccccc1 (centres undefined)	36.3				Not Active	Not Active	Not Active	
	CC(C)(C)OC(=O)N1CCN(CC(=O)N2N=C(c3cc4ccccc4oc3=O)CC2c2ccccc2)CC1 (centres undefined)	36.4	29.7		28.4		Not Active		
	O=C(CN1CCCC1)N1N=C(c2cc3ccccc3oc2=O)CC1c1ccccc1 (centres undefined)	50.2			44.3	Not Active	Not Active		
	CCN(CC)C1CCN(CC(=O)N2N=C(c3cc4ccccc4oc3=O)CC2c2ccccc2)CC1 (centres undefined)	26.1	15.5	32.4	19.3				
	CC1=NN(C(=O)c2ccc(C)cc2)C(c2ccccc2O)C1 (centres undefined)	40.6	9.97	26.3	11.3				
